Measurements taken from ChEMBL document CHEMBL1134293, “Design of selective and soluble inhibitors of tumor necrosis factor-alpha converting enzyme (TACE)” (J Med Chem, 2001).
Converted amounts (≈) assume the structure as drawn.

Legend:
[1] = biological target: Disintegrin and metalloproteinase domain-containing protein 17 (Homo sapiens, UniProt P78536); experiment: Inhibition of TACE using scintillation proximity assay (SPA)
[2] = biological target: Stromelysin-1 (Homo sapiens, UniProt P08254); experiment: Inhibition potency was determined by fluorescence-based peptide assay against matrix metalloprotease-3; set-up: species or system Escherichia coli
Stromelysin-1, sequence (P08254 whole entry): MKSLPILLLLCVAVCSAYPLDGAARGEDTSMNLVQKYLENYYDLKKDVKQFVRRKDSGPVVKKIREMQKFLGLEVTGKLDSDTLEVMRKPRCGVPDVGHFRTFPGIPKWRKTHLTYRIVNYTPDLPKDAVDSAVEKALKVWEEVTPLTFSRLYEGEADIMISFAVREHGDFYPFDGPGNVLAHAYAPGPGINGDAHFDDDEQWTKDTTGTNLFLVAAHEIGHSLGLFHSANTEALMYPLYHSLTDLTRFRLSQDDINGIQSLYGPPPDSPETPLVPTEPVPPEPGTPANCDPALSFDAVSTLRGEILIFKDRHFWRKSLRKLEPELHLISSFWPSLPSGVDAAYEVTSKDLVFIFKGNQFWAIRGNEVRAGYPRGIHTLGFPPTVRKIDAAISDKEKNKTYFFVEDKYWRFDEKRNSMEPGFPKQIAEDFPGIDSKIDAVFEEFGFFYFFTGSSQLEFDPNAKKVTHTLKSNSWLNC
Method in brief: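 Full-length active MMP-3 expressed in E. coli, refolded 1 h in 200 mM NaCl, 50 mM Tris, 5 mM CaCl2, 10 μM ZnSO4, 0.01% Brij 35, pH 7.6, used at 5 nM in the same buffer. Preincubated 20 min at room temperature with inhibitor across eleven 3-fold dilutions, then fluorogenic Dnp-Pro-Cha-Gly-Cys(Me)-His-Ala-Lys(Nma)-NH2 added; product read at ex 343/em 450 nm; IC50 (nM).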

[3] = biological target: Matrix metalloproteinase-9 (Homo sapiens, UniProt P14780); experiment: Inhibition potency was determined by fluorescence-based peptide assay against matrix metalloprotease-9
Matrix metalloproteinase-9, sequence (P14780 whole entry, the tested form may be a part): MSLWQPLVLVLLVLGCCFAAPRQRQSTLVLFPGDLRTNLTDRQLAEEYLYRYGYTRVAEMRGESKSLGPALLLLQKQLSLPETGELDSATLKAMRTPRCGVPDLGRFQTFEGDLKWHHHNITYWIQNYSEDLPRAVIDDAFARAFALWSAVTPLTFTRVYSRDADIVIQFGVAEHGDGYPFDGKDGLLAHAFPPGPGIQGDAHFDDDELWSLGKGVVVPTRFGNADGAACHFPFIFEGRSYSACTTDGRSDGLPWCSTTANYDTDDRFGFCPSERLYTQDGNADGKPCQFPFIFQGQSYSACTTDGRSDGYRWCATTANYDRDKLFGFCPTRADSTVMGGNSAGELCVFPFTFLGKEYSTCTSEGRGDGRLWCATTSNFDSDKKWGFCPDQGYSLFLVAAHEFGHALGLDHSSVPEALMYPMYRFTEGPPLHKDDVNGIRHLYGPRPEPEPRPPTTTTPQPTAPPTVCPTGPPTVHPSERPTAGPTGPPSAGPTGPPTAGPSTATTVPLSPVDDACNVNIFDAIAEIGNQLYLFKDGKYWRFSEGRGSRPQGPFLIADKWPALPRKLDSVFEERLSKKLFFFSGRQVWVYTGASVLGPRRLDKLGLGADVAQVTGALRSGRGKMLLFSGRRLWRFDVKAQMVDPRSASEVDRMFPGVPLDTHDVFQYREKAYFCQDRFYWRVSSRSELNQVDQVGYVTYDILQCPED
Method in brief: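 Catalytic domain of proMMP-9 purified from baculovirus-infected T. ni cell media, 0.1 nM in 200 mM NaCl, 50 mM Tris, 5 mM CaCl2, 10 μM ZnSO4, 0.01% Brij 35, pH 7.6. Preincubated with inhibitor 20 min at room temperature; fluorogenic Dnp-Pro-Cha-Gly-Cys(Me)-His-Ala-Lys(Nma)-NH2 added; fluorescence ex 343/em 450 nm; eleven-point 3-fold dilutions give IC50 (nM).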

[4] = biological target: T1, Interstitial collagenase (Homo sapiens, UniProt P03956); experiment: Inhibition potency was determined by fluorescence-based peptide assay against matrix metalloprotease-1; set-up: species or system Escherichia coli
T1 sequence (P03956 whole entry): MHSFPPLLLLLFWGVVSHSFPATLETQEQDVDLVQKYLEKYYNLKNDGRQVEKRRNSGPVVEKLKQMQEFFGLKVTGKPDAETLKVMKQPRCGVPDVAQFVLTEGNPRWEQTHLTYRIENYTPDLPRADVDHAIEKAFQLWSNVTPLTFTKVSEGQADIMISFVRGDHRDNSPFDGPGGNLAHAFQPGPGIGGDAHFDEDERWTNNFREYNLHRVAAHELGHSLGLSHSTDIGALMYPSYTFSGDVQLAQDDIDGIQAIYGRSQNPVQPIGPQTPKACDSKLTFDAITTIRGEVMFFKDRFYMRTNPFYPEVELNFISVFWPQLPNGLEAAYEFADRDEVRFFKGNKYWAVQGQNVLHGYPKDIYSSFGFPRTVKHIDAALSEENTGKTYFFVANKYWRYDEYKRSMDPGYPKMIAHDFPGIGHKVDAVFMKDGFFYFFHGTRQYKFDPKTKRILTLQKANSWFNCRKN
Method in brief: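 Recombinant MMP-1 catalytic domain expressed in E. coli, refolded 1 h in 200 mM NaCl, 50 mM Tris, 5 mM CaCl2, 10 μM ZnSO4, 0.01% Brij 35, pH 7.6, and assayed at 1.0 nM in the same buffer. Enzyme preincubated 20 min at room temperature with inhibitor (eleven-point 3-fold dilutions). Reaction started with fluorogenic Dnp-Pro-Cha-Gly-Cys(Me)-His-Ala-Lys(Nma)-NH2; ex 343/em 450 nm; IC50 (nM).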

[5] = test system: Mus musculus; experiment: Inhibition of soluble TNF-alpha production in LPS-Stimulated mice by administration of 40 mg/kg compound per orally; type: functional; settings: route oral
Method in brief: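 Female C3H/hen mice gavaged at 40 mg/kg (5 mL/kg, homogenized suspension in 0.5% HPMC/0.1% Tween 80) 10 min before ip LPS 0.2 mg/kg in PBS. Killed at 90 min; vena cava plasma TNF-α by ELISA. Percent inhibition vs vehicle group, n = 7 each, 2-sided t-test.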

[6] = test system: Mus musculus; experiment: Inhibition of soluble TNF-alpha production in LPS-Stimulated mice by administration of 40 mg/kg compound subcutaneously; type: functional; settings: sc, route subcutaneous
Method in brief: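 Female C3H/hen mice given 40 mg/kg sc (0.2 mL; DMSO stock into 0.9% NaCl/30% Trappsol HPB-20, final 1% DMSO) 10 min before ip LPS 0.2 mg/kg in PBS. Plasma from vena cava at 90 min, TNF-α by ELISA; percent inhibition vs vehicle controls, n = 7 per group, 2-sided t-test.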

[7] = Solubility in simulated gastric fluid; type: physicochemical; settings: read-out: S
[8] = organism: Rattus norvegicus; experiment: Inhibition of TNF alpha production in rat Zymosan inflammation model; type: functional
Method in brief: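 Male Lewis rats given single sc dose (50 mg/kg) as aqueous suspension in 5% EtOH, 5% propylene glycol, 10% Cremephore, 10% Molecusol (5 mL/kg), 10 min before intrapleural zymosan (0.5 mg in 0.25 mL H2O).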

Disintegrin and metalloproteinase domain-containing protein 17, sequence (P78536 whole entry, the tested form may be a part): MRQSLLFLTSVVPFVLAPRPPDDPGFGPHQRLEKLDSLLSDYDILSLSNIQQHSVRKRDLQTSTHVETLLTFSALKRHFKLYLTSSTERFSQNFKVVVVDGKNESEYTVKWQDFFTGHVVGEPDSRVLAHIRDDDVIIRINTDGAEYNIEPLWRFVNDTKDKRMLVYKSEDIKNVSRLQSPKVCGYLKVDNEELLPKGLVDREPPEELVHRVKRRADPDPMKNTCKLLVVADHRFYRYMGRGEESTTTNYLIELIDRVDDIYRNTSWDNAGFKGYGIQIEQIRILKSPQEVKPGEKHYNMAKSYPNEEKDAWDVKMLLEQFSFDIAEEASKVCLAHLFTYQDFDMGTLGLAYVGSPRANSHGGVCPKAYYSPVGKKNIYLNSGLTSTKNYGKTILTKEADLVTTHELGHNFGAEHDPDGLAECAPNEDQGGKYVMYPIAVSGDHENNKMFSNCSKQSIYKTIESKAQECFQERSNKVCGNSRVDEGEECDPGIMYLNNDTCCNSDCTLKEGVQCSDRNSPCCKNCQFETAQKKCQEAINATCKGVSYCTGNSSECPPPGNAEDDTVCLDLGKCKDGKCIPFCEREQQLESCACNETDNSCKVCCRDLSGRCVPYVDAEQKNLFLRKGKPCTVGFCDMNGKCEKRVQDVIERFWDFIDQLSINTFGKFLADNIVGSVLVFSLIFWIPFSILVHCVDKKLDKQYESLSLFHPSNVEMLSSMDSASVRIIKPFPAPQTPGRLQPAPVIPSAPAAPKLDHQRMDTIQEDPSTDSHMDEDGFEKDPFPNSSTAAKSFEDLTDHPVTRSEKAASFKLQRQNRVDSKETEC

Structure (SMILES)	IC50 [1] [nM]	IC50 [2] [nM]	IC50 [3] [nM]	IC50 [4] [nM]	inhibition in vivo at 40 mg/kg [5] [%]	inhibition in vivo at 40 mg/kg [6] [%]	solubility [7] [µg/mL]	Inhibition [8] [%]
CCC[C@@H]([C@@H](Cc1ccc(C)s1)C(=O)N[C@@H](CCC/N=C(/N)NS(=O)(=O)c1ccccn1)C(=O)Nc1nccs1)N(O)C=O	11	218	379	> 2700	–	–	–	–
CCC[C@@H]([C@@H](CC(C)C)C(=O)N[C@@H](CCC/N=C(/N)NS(=O)(=O)c1ccccn1)C(=O)Nc1nccs1)N(O)C=O	6	84	43	76	-28	–	–	–
N/C(=N/CCC[C@H](NC(=O)[C@H](CC1CCCCC1)[C@H](CCC(F)(F)F)N(O)C=O)C(=O)Nc1nccs1)N[N+](=O)[O-]	5	214	49	110	-24	73	54 (≈ 88.7 µM)	–
CC(C)C[C@@H](C(=O)N[C@H](C(=O)Nc1nccs1)[C@H](C)CC/N=C(/N)NS(C)(=O)=O)[C@H](C(C)C)N(O)C=O	35	49	12	8.1	7	–	–	–
CCC[C@@H]([C@@H](Cc1ccc(C)s1)C(=O)N[C@@H](CCC/N=C(/N)N[N+](=O)[O-])C(=O)Nc1nccs1)N(O)C=O	–	79	190	> 2500	–	–	–	–
CC1CCC(C[C@@H](C(=O)N[C@@H](CCC/N=C(/N)N[N+](=O)[O-])C(=O)Nc2nccs2)[C@H](C(C)C)N(O)C=O)CC1 (stereo partly drawn)	–	76	35	85	-6	71	210 (≈ 369 µM)	–
CC(C)C[C@@H](C(=O)N[C@H](C(=O)Nc1nccs1)[C@H](C)CC/N=C(/N)N[N+](=O)[O-])[C@H](C)N(O)C=O	7	273	19	38	-2	–	> 850	–
CC(C)C[C@@H](C(=O)N[C@H](C(=O)Nc1nccs1)[C@H](C)CC/N=C(/N)NS(C)(=O)=O)[C@H](C)N(O)C=O	12	169	8.5	18	-3	–	> 2130	–
CC(C)C[C@@H](C(=O)N[C@@H](CCC/N=C(/N)NS(C)(=O)=O)C(=O)Nc1nccs1)[C@H](C(C)C)N(O)C=O	42	62	22	21	–	–	–	–
NC(=NCCC[C@H](NC(=O)[C@H](CC1CCCCC1)[C@H](C1CC1)N(O)C=O)C(=O)Nc1nccs1)N[N+](=O)[O-]	22	1490	602	144	-3	56	920 (≈ 1660 µM)	–
CC1CCC(C[C@@H](C(=O)N[C@@H](CCCN=C(N)NS(=O)(=O)c2ccccn2)C(=O)Nc2nccs2)[C@H](C(C)C)N(O)C=O)CC1 (stereo partly drawn)	16	115	71	96	-9	–	–	–
CCC[C@@H]([C@@H](CC(C)C)C(=O)N[C@@H](CCCN=C(N)NS(C)(=O)=O)C(=O)Nc1nccs1)N(O)C=O	7.9	122	51	100	–	–	> 1130	–
CCC[C@@H]([C@@H](CC(C)C)C(=O)N[C@H](C(=O)Nc1nccs1)[C@H](C)CC/N=C(/N)N[N+](=O)[O-])N(O)C=O	5	47	13	24	-10	–	–	–
CC(C)C[C@@H](C(=O)N[C@H](C(=O)Nc1nccs1)[C@H](C)CC/N=C(/N)NS(C)(=O)=O)[C@H](CCC(F)(F)F)N(O)C=O	8	17	22	52	-5	–	–	–
CCC[C@@H]([C@@H](CC1CCC(C)CC1)C(=O)N[C@@H](CCC/N=C(/N)N[N+](=O)[O-])C(=O)Nc1nccs1)N(O)C=O (stereo partly drawn)	9	200	115	188	-19	64	160 (≈ 281 µM)	–
CCC[C@@H]([C@@H](CC(C)C)C(=O)N[C@@H](CCC/N=C(/N)N[N+](=O)[O-])C(=O)Nc1nccs1)N(O)C=O	–	31	13	34	-29	96	> 1600	30
CCC[C@@H]([C@@H](CC1CCC(C)CC1)C(=O)N[C@@H](CCCN=C(N)NS(=O)(=O)c1ccccn1)C(=O)Nc1nccs1)N(O)C=O (stereo partly drawn)	6	282	143	133	–	–	160 (≈ 241 µM)	–
CCC[C@@H]([C@@H](CC1CCCCC1)C(=O)N[C@@H](CCC/N=C(/N)N[N+](=O)[O-])C(=O)Nc1nccs1)N(O)C=O	8	203	55	108	-27	72	330 (≈ 595 µM)	–
CCC[C@@H]([C@@H](CC(C)C)C(=O)N[C@H](C(=O)Nc1nccs1)[C@H](C)CCN=C(N)NS(C)(=O)=O)N(O)C=O	6	156	48	57	28	–	–	–
CC(C)C[C@@H](C(=O)N[C@@H](CCC/N=C(/N)N[N+](=O)[O-])C(=O)Nc1nccs1)[C@H](Cc1ccccc1)N(O)C=O	–	31	11	26	–	–	–	–
CC1CCC(C[C@@H](C(=O)N[C@@H](CCCN=C(N)NS(C)(=O)=O)C(=O)Nc2nccs2)[C@H](C(C)C)N(O)C=O)CC1 (stereo partly drawn)	14	155	89	122	32	–	1400 (≈ 2330 µM)	–
